Screens: PubChem, The Scripps Research Institute Molecular Screening Center
HCV core dimer – blocks dimerization of HCV core protein; inhibition, % at 5 µM; TR-FRET GST/Flag-core106 dimerization, 1536-well; 300,000 tested, 0.33% active;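 active = inhibition above the mean of all tested compounds plus 3 SD, set per screening campaign, cut at about 45% in these data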
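Assay system – GST-tagged and Flag-tagged HCV core protein residues 1-106 · Quantity – core106 proteins, GST 13.5 nM and Flag 17 nM · Benchmarks – unlabelled core106 and no-GST-core106 wells · Read-out basis – percent inhibition of core106 dimerization signal · Detection – time-resolved FRET, ex 340 nm, em 617 and 671 nm · Schedule – 4 h at 22.5 °C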
VIM-2 inh – inhibitors of Pseudomonas aeruginosa VIM-2 metallo-beta-lactamase; AID 1527; purified VIM-2, nitrocefin hydrolysis, epi-absorbance fluorescence; inhibition, % at 5.6 µM; 290,000 tested, 0.89% active;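 active = inhibition above the mean of all tested compounds plus 3 SD, cutoff set per screening run, cut at about 7.5% in these data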;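 also: red hydrolysis product quenches plate fluorescence so inhibitors raise well fluorescence; 0% = enzyme with DMSO and 100% = DMSO without enzyme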
FID counter – displaces DNA intercalator in HCV helicase counter-screen | DNA fluorescent intercalator displacement, fluorescence | inhibition, % at 7.9 µM | 290,000 tested, 0.17% active | AID 1845; in the data active = inhibition above about 37%;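 also: 0% = vehicle and 100% = reference compound; higher means more ethidium bromide displaced from hairpin DNA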
IMP-1 inh – inhibitors of Pseudomonas aeruginosa IMP-1 metallo-beta-lactamase | 290,000 tested, 0.45% active | purified IMP-1, nitrocefin hydrolysis, epi-absorbance fluorescence | inhibition, % at 5.6 µM;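 active = inhibition above the mean plus 3 SD of all compounds in the same screening run, cut at about 4.5% in these data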;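 also: 0% = IMP-1 with DMSO and 100% = DMSO wells lacking enzyme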
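Material – recombinant IMP-1 enzyme, purified · Amount – IMP-1 0.2 nM before substrate addition · Medium – HEPES buffer pH 7.1 with ZnSO4 and Brij 35 · Timing – 25 °C, 15 min preincubation, 25 min reaction · Measured by – plate fluorescence quenching by hydrolysis product, ex 480/em 530 nm · Read-out – percent enzyme inhibition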
Numbers without * were called inactive; . = not tested or not shown. The list is not random: actives were taken first. Their share in the collection is about 1.6%.

SMILES | HCV core dimer | VIM-2 inh | FID counter | IMP-1 inh
COc1ccc(S(=O)(=O)NCC2CCCO2)c(Cl)c1Cl (configuration not stated) | 4.1 | -1.1 | -3.9 | 9.2*
CCN(CC)c1ccc(NC(=O)CCS(=O)(=O)c2ccc(Br)cc2)c(C)c1 | -13.4 | -2.2 | -28.4 | 23.9*
CCNc1nc(NCC)nc(OCCOC(=O)c2ccccc2)n1 | -0.1 | 1.1 | -14.1 | -1.5
Cc1cc(Nc2ccc(Br)c(C)c2)n2nc(C)nc2n1 | -1.8 | 10.1* | -5.3 | -3.6
Cc1cc(Nc2cccc(C)c2C)n2nc(C)nc2n1 | -5.9 | 10.1* | -6.7 | 0.4
COC(=O)c1c(C(=O)OC)c(-c2ccc(F)cc2)n2c1CSC2 | -0.1 | 0.0 | -22.2 | -3.4
CC(/C=N/n1c(-c2ccccn2)n[nH]c1=S)=C\c1ccccc1 | 8.0 | 1.7 | -1.9 | -3.8
COc1cc(NC(=O)c2ccccc2)c(OC)cc1NC(=O)Cc1cccs1 | 66.5* | -2.9 | -16.0 | 1.3
O=C1CC(/C=C/c2ccccn2)=Nc2ccccc2N1 | 0.0 | -2.5 | -20.1 | -5.5
CC(=O)C1=C(C)Nc2cc(C(F)(F)F)ccc2S1 | 2.3 | -1.0 | 0.9 | -4.2
CN(C)S(=O)(=O)c1ccc(-c2cn3ccccc3n2)cc1 | 4.2 | -0.7 | -3.6 | 1.1
CCOC(=O)Nc1ccc2c(c1)N(C(=O)CN1CCN(C)CC1)c1ccccc1S2 | -1.5 | -6.5 | 11.8 | -5.7
CN1C(=O)NC(c2ccccc2)C2=C1CN(CCc1ccccc1)C2=O (configuration not stated) | -2.9 | -1.8 | -4.5 | -1.9
S=c1nc[nH]c2c1sc1nc(N3CCOCC3)c3c(c12)CCCC3 | 61.1* | -1.3 | -8.9 | -1.0
CCCCCNC(=O)c1cn(CC)c2cc(N3CCN(C)CC3)c(F)cc2c1=O | -10.0 | 2.9 | 14.6 | 0.5
COc1cc(CNCCCN2CCOCC2)cc(Br)c1OCc1ccc(Cl)cc1 | -4.8 | -0.3 | 41.5* | -3.2
Cc1nnc(SCC(=O)NC2CCCCCC2)n1C(C)C | 5.8 | -2.3 | -19.8 | -3.0
O=C(Nc1ccc(Cl)cc1C(=O)Nc1ccncc1)c1ccco1 | 4.2 | 8.2* | -5.2 | -2.6
COc1ccc2c(/C=C/c3cc[n+](C)cc3)c[nH]c2c1 | -20.4 | 1.1 | 5.2 | -3.1
CCOc1ccc(/C=C/C2=Cc3c(sc(NC(=O)CSc4n[nH]c(N)n4)c3C#N)C(C)(C)C2)cc1 | 71.6* | -2.7 | -22.5 | -3.2
N#Cc1sc2nc(C3CC3)cc(-c3ccccc3)c2c1N | -7.6 | -2.0 | -3.9 | -3.7
CCc1ccccc1NC(=O)CCS(=O)(=O)c1ccc(OC)cc1 | -288.0 | -1.7 | -9.9 | 37.4*
Cc1ccc(-c2nnc3c4ccccc4c(C)nn23)cc1NC(=O)CN1CCOCC1 | . | -2.6 | 1.5 | -4.2
Cn1cnnc1SCc1ccc(-c2ccc(Br)cc2)o1 | 64.0* | -4.1 | -7.9 | -2.4
Cc1cc(C)c([N+](=O)[O-])cc1-c1ccc(/C=N/c2c(-c3ccco3)nc3ccccn23)o1 | 0.8 | 4.3 | -1.6 | 9.2*
SMILES | HCV core dimer | VIM-2 inh | FID counter | IMP-1 inh
C#CCOCCOCCOCCNc1nc(N2CCN(C(=O)C(Cc3ccc(O)cc3)n3cc(C(N)CC(C)C)nn3)CC2)nc(N2CCN(C(=O)C(Cc3cc4ccccc4[nH]3)n3cc(C(N)Cc4ccc(O)cc4)nn3)CC2)n1 (configuration not stated) | -2.7 | -5.2 | 39.8* | -5.2
COC(=O)CSc1ncnc2c1sc1nc(-c3ccco3)c3c(c12)CC(C)(C)OC3 | 64.4* | -3.0 | -10.8 | 1.2
CC(C)[C@H](NC(=O)c1ccco1)C(=O)OCc1cc(=O)n2c(n1)sc1ccccc12 | 22.6 | 2.0 | -11.5 | -1.9
O=C(Cc1coc2cc3c(cc12)CCC3)OCc1cc(=O)n2c(n1)sc1ccccc12 | 57.4* | -3.4 | -2.2 | -2.4
O=C(COc1ccc2ccc(=O)oc2c1)c1ccccc1 | -2.6 | -1.1 | -8.5 | -2.1
COc1ccc(N2Cc3cccc(C(=O)N4CCN(C(=O)c5ccco5)CC4)c3C2=O)cc1 | 85.4* | 0.0 | -19.8 | -1.0
C#CCOCCOCCOCCNc1nc(N2CCN(C(=O)[C@H]([C@@H](C)CC)n3cc([C@@H](N)CC(C)C)nn3)CC2)nc(N2CCN(C(=O)[C@H](Cc3ccc(O)cc3)n3cc([C@@H](N)C(C)CC)nn3)CC2)n1 (some centres not stated) | -18.7 | -3.4 | 34.8 | -1.8
CC(C)(C)C1CCC2(CC1)Nc1cccc3cccc(c13)N2 | 69.7* | -2.8 | -2.5 | -3.5
CC(C)c1nc2sc3c(=S)nc[nH]c3c2c2c1CCC2 | 43.3 | -4.9 | -11.8 | 4.5*
CC(C(=O)O)N1C(=O)C2C3CC(C2C1=O)C1C(c2ccccc2)c2sc(=O)[nH]c2SC31 (configuration not stated) | -12.9 | 1.4 | -34.1 | 6.5*
CCOc1ccc(NC(=O)c2cn(-c3ccc(OCC)cc3)c(=O)c3cc(OC)c(OC)cc23)cc1 | 17.0 | -1.8 | -6.8 | -0.1
CCc1cccc(C)c1NC(=O)c1ccccc1 | 1.0 | -6.7 | 4.8 | -3.6
CCOc1ccc(NC(=O)/C=C/c2ccccc2)c([N+](=O)[O-])c1 | -0.5 | -0.6 | 8.6 | 4.8*
Cc1ccc(Nc2nc(N)nc(CSc3nc(C)cc(C)n3)n2)cc1 | -5.6 | 0.7 | -20.9 | 4.9*
Cc1cc2c(cc1C)CN(c1ccccc1)C2 | 27.6 | -2.3 | -7.8 | -2.8
COc1ccc(/C=C2/SC(=S)N(Cc3ccccc3)C2=O)cc1O | . | 0.6 | 28.2 | 0.5
CN1C(=O)C(O)(CC(=O)c2cccnc2)c2ccccc21 (configuration not stated) | 1.9 | -2.1 | -8.3 | 8.6*
Cc1cccc(C(=O)N/N=C/c2coc3ccccc3c2=O)c1 | 10.6 | -4.0 | -3.5 | 5.8*
N#CCOc1nc(N2CCCCC2)nc(N2CCCCC2)n1 | -9.7 | -1.0 | -23.1 | -1.8
COc1ccc2oc(C(=O)c3ccccc3)c(NC(=O)CN3CCN(C)CC3)c2c1 | -10.2 | 9.2* | 26.1 | -2.4
O=C(c1ccncc1)N(Cc1ccco1)Cc1cc2ccccc2[nH]c1=O | -0.9 | -0.7 | -13.8 | -2.0
Cc1cc(N)nc(SCC(=O)N2C(C)CCCC2C)n1 (configuration not stated) | -0.9 | -2.4 | -10.0 | -2.5
O=C(NCCCn1ccnc1)C(=O)NCC1OCCN1S(=O)(=O)c1ccccc1 (configuration not stated) | -0.7 | 4.9 | 8.0 | 13.3*
Cc1ccc(C)c(-c2cc(C(=O)NCc3cccs3)c3ccccc3n2)c1 | 0.4 | 2.4 | -24.4 | 2.5
O=C(COc1ccc(Cl)cc1Cl)Nc1ccc(C(=O)Nc2ccccc2C(=O)O)cc1 | 2.1 | 3.0 | -0.1 | 0.3
CCOC(=O)c1cc(-c2ccc(/C=C3/C(=O)N(c4ccc(C(=O)O)cc4)N=C3C)o2)ccc1Cl | 0.4 | -3.7 | -2.7 | -3.9
